ChEMBL document CHEMBL3352470, “New ent-kauranes from the fruits of Annona glabra and their inhibitory nitric oxide production in LPS-stimulated RAW264.7 macrophages” (Bioorg Med Chem Lett, 2015)

Experiments:
[1] = system: RAW264.7; experiment: Cytotoxicity against mouse RAW264.7 cells at 30 uM by MTT assay relative to control; format: cell-based; details: raw264.7, 30 µM
[2] = system: RAW264.7; experiment: Inhibition of LPS-induced nitric oxide production in mouse RAW264.7 cells at 30 uM after 24 hrs by Griess assay relative to vehicle-treated control; format: functional; details: RAW264.7, 24 h
How it was run: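 RAW 264.7 cells were seeded at 5×10^5 cells/mL. After 3 h they were pretreated with compound at 3, 10 and 30 µM, then 1 µg/mL LPS was added for 24 h. Supernatant nitrite was measured by the Griess reaction. Controls were unstimulated cells, LPS alone and dexamethasone. Values are mean ± SD of three independent experiments.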

[3] = system: RAW264.7; experiment: Inhibition of LPS-induced nitric oxide production in mouse RAW264.7 cells after 24 hrs by Griess assay relative to vehicle-treated control; format: functional, cell-based; details: RAW264.7, 24 h
How it was run: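 RAW 264.7 cells were seeded at 5×10^5 cells/mL. After 3 h they were pretreated with compound at a series of concentrations chosen from the screening results, then stimulated 24 h with 1 µg/mL LPS. Nitrite in the supernatant was read by the Griess reaction. IC50 came from the dose-dependent inhibition. Dexamethasone was the positive control.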

Row | IC50 [3] [µM] | Compound | Activity [1] | inhibition at 30 µM [2] [%]
1 | 0.39 | C[C@@]12CCC[C@@](C)(C(=O)O)[C@H]1C[C@H](O)[C@@]13C[C@@H](CC[C@@H]21)[C@@](O)(CO)C3 | Non-toxic | 90
2 | > 30 | C[C@@]12CCC[C@@](C)(C(=O)O[C@@H]3O[C@H](CO)[C@@H](O)[C@H](O)[C@H]3O)[C@H]1C[C@H](O)[C@@]13C[C@@H](CC[C@@H]21)[C@@H](CO)C3 | Non-toxic | –
3 | 0.01 | C[C@@]12CCC[C@@](C)(C(=O)O[C@@H]3O[C@H](CO)[C@@H](O)[C@H](O)[C@H]3O)[C@H]1C[C@H](O)[C@]13C=C(CO)[C@H](CC[C@@H]21)C3 | Non-toxic | 90
4 | > 30 | C[C@@]12CCC[C@@](C)(C(=O)O[C@@H]3O[C@H](CO)[C@@H](O)[C@H](O)[C@H]3O)[C@H]1CC[C@@]13C[C@@H](CC[C@H]12)[C@@](O)(CO)C3 | Non-toxic | –
5 | 17.1 | CC1(C)CCC[C@]2(C)[C@@H]1CC[C@@]13C[C@@H](CC[C@H]12)[C@@](O)(CO)C3 | Non-toxic | 70.4
6 | 6.2 | CC1(C)CCC[C@]2(C)[C@@H]1CC[C@@]13C[C@@H](CC[C@H]12)[C@](O)(CO)C3 | Non-toxic | 70.4
7 | 14.3 | C[C@@]12CCC[C@@](C)(C(=O)O)[C@H]1CC[C@@]13C[C@@H](CC[C@H]12)[C@](O)(CO)C3 | Non-toxic | 70.4
8 | 0.32 | C[C@@]12CCC[C@@](C)(C=O)[C@H]1CC[C@@]13C[C@@H](CC[C@H]12)[C@](O)(CO)C3 | Non-toxic | 90
